Reference: ChEMBL document CHEMBL4321818, “Anti-biofilm Agents against Pseudomonas aeruginosa: A Structure-Activity Relationship Study of C-Glycosidic LecB Inhibitors” (J Med Chem, 2019)
Values belong to the compound of their own block, whether it stands above or below them. Calls of active or inactive are those of the source. The rule behind the calls is not given here.

Tests used:
[1] = Intrinsic clearance in C57BL/6J mouse liver microsomes at 1 uM preincubated for 10 mins followed by NADPH addition and measured up to 45 mins by LC-MS/MS analysis; format: ADME, Microsome; settings: 0.75 h
Outline: (§1)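 Compound at 1 µM in 0.1 M phosphate buffer pH 7.4 with liver microsomes at 0.5 mg/mL. Preincubated 10 min, then started with an NADPH regenerating system. Sampled at 1–45 min at 37 °C and quenched in MeCN with internal standard. Supernatant analyzed by LC-MS/MS. CLint = −slope of ln(peak area ratio) vs time × 1000/protein concentration. CYP marker substrates served as quality control.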

[2] = Intrinsic clearance in human liver microsomes at 1 uM preincubated for 10 mins followed by NADPH addition and measured up to 45 mins by LC-MS/MS analysis; format: ADME, Microsome; settings: 0.75 h; outline: as §1
[3] = system: HepG2; assay: Cytotoxicity against human HepG2 cells assessed as reduction in cell viability up to 100 uM after 24 hrs by MTT assay; format: cell-based; settings: hepg2, 24 h
Outline: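 Hep G2 cells grown in DMEM with 10% heat-inactivated FCS at 37 °C, 5% CO2, seeded and grown to 75% confluency. Exposed to 0.01–100 µM compound (DMSO stock diluted in PBS, final DMSO 0.1%) for 24 h. Washed, then MTT at 1 mg/mL final for 3 h. Solubilized in 0.04 M HCl/2-propanol, read at 560 nm with 670 nm reference. Normalized as (A−B)/(C−B), with B the Triton X-100 (0.5%) control and C the vehicle control. At least three assays.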

[4] = Stability in mouse plasma at 25 uM measured up to 120 mins by HPLC-MS analysis; format: ADME, cell-free; settings: 2 h
Outline: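 Compound from DMSO added to mouse plasma (pH 7.4, 37 °C) at 25 µM final. Incubated 0, 15, 30, 60, 90 and 120 min at 37 °C. Aliquots extracted with methanol containing internal standard and analyzed by HPLC-MS, normalized to internal standard and time 0. Procaine and propoxycaine served as unstable controls, procainamide (250 µM) as stable control. At least three independent repeats.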

[5] = Protein binding in CD1 mouse plasma after 2 hrs by HPLC analysis relative to control; format: ADME, cell-free; settings: for fraction unbound at 2 h: CD1, mouse, read-out: PPB; for PPB: mouse, 2 h
Outline: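 Rapid equilibrium dialysis with compound at 100 µM final in pooled CD-1 mouse plasma, naproxen as control. Incubated 37 °C for 2 h at 800 rpm. Samples matrix-matched, extracted with cold MeCN/H2O (90:10) containing caffeine internal standard, and quantified by HPLC-MS/MS. %free = buffer/plasma chamber concentration × 100; %bound = 100 − %free.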

[6] = molecular target: T1, Fucose-binding lectin PA-IIL (Pseudomonas aeruginosa (strain ATCC 15692 / DSM 22644 / CIP 104116 / JCM14847 / LMG 12228 / 1C / PRS 101 / PAO1), UniProt Q9HYN5); assay: Inhibition of N-(fluorescein-5-yl)-N'-(alpha-L-fucopyranosyl ethylen)thiocarbamide binding to Pseudomonas aeruginosa PA14 LecB incubated for 22 to 24 hrs by fluorescence polarization assay
Target sequence in this assay (Q9HYN5 1-115): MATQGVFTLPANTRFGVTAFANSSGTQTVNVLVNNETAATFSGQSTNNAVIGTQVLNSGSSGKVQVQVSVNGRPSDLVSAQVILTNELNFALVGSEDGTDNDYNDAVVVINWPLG

[7] = molecular target: T1, Fucose-binding lectin PA-IIL; assay: Inhibition of N-(fluorescein-5-yl)-N'-(alpha-L-fucopyranosyl ethylen)thiocarbamide binding to Pseudomonas aeruginosa PAO1 LecB incubated for 22 to 24 hrs by fluorescence polarization assay
Target sequence in this assay (Q9HYN5 whole entry): as the sequence (Q9HYN5 1-115) above

[8] = system: Pseudomonas aeruginosa; assay: Antibacterial activity against Pseudomonas aeruginosa PA14 transfected with pMP7605 plasmid at 100 uM after 23 hrs by fluorescence based confocal light microscopic analysis; format: functional, organism-based
[9] = system: Pseudomonas aeruginosa; assay: Antibiofilm activity against Pseudomonas aeruginosa PA14 transfected with pMP7605 plasmid at 100 uM after 48 hrs by fluorescence based confocal light microscopic analysis relative to control; format: functional; settings: PA14, 48 h
Outline: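 P. aeruginosa PA14 wild type carrying the mCherry plasmid pMP7605 was grown overnight in LB at 37 °C, then diluted to OD600 0.02 in M63 minimal medium. Compound (100 µM final, from DMSO stock) was added and cultures incubated 48 h at 30 °C. Biofilm biomass was quantified by confocal laser scanning microscopy versus DMSO control; means ± SD of three independent assays, Student's t test.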

[10] = Half life in CD1 mouse plasma at 10 mg/kg, po or ip after 24 hrs; format: ADME, organism-based
[11] = Solubility of compound in TBS/Ca containing 1% DMSO at 1 mM; settings: 1000 µM
[12] = system: HepG2; assay: Cytotoxicity against human HepG2 cells assessed as cell viability at 100 uM after 24 hrs by MTT assay relative to control; format: cell-based; settings: hepg2, 24 h
Outline: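 Hep G2 cells in DMEM + 10% FCS were grown to 75% confluency, then exposed to compound (0.01–100 µM, 0.1% DMSO final) for 24 h at 37 °C, 5% CO2. MTT was added at 1 mg/mL final for 3 h and solubilised in 0.04 M HCl/2-propanol; A560 read with 670 nm reference. Normalised (A−B)/(C−B) to 0.5% Triton X-100 and vehicle controls; SD of ≥3 assays.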

Intrinsic clearance (CLint) [1]: < 10 µL/min/mg
Intrinsic clearance (CLint) [2]: < 10 µL/min/mg
Stability [4]: Stable
fraction unbound at 2 h [5]: 0.3 to 0.4
SMILES: Cc1oncc1S(=O)(=O)NC[C@H]1O[C@@H](C)[C@@H](O)[C@@H](O)[C@@H]1O
Activity [3]: Non-Toxic

SMILES: Cc1ccsc1S(=O)(=O)NC[C@H]1O[C@@H](C)[C@@H](O)[C@@H](O)[C@@H]1O
IC50 [6]: 200 nM
IC50 [7]: 1320 nM

SMILES: Cc1ccc(C#Cc2ccc(S(=O)(=O)NC[C@H]3O[C@@H](C)[C@@H](O)[C@@H](O)[C@@H]3O)s2)cc1
IC50 [6]: 350 nM
IC50 [7]: 1720 nM

SMILES: C[C@@H]1O[C@H](CNS(=O)(=O)c2ccc(/C=C\c3ccccc3)s2)[C@@H](O)[C@H](O)[C@@H]1O
IC50 [6]: 440 nM
IC50 [7]: 2320 nM

SMILES: Cc1ccc(S(=O)(=O)NC[C@H]2O[C@@H](C)[C@@H](O)[C@@H](O)[C@@H]2O)s1
Intrinsic clearance (CLint) [1]: 10 µL/min/mg
Intrinsic clearance (CLint) [2]: < 10 µL/min/mg
Activity [3]: Non-Toxic
Stability [4]: Stable
fraction unbound at 2 h [5]: 0.3 to 0.4
IC50 [6]: 560 nM
IC50 [7]: 3530 nM

SMILES: C[C@@H]1O[C@H](CNS(=O)(=O)c2ccco2)[C@@H](O)[C@H](O)[C@@H]1O
IC50 [6]: 460 nM
IC50 [7]: 3150 nM

SMILES: Cc1cc(S(=O)(=O)NC[C@H]2O[C@@H](C)[C@@H](O)[C@@H](O)[C@@H]2O)c(C)s1
Activity [8]: inactive
Intrinsic clearance (CLint) [1]: < 10 µL/min/mg
Intrinsic clearance (CLint) [2]: < 10 µL/min/mg
Activity [3]: Non-Toxic
Stability [4]: Stable
fraction unbound at 2 h [5]: 0.3 to 0.4
inhibition at 100 µM [9]: > 80%

SMILES: Cc1cc(S(=O)(=O)NC[C@H]2O[C@@H](C)[C@@H](O)[C@@H](O)[C@@H]2O)c(C(F)(F)F)o1
IC50 [6]: 460 nM
IC50 [7]: 3470 nM

fraction unbound at 2 h [5]: 0.3 to 0.4
SMILES: CO[C@H]1O[C@H](CNS(=O)(=O)c2cccs2)[C@@H](O)[C@H](O)[C@@H]1O

SMILES: C[C@@H]1O[C@H](CNC(=O)c2ccccc2)[C@@H](O)[C@H](O)[C@@H]1O
IC50 [6]: 3540 nM
IC50 [7]: 8730 nM

SMILES: Cc1csc(S(=O)(=O)NC[C@H]2O[C@@H](C)[C@@H](O)[C@@H](O)[C@@H]2O)c1
IC50 [6]: 320 nM
IC50 [7]: 2550 nM

SMILES: Cc1ccccc1C#Cc1ccc(S(=O)(=O)NC[C@H]2O[C@@H](C)[C@@H](O)[C@@H](O)[C@@H]2O)s1
IC50 [6]: 270 nM
IC50 [7]: 1620 nM

SMILES: Cc1cccc(C#Cc2ccc(S(=O)(=O)NC[C@H]3O[C@@H](C)[C@@H](O)[C@@H](O)[C@@H]3O)s2)c1
IC50 [6]: 300 nM
IC50 [7]: 1720 nM

PPB [5]: 73%
half-life [10]: 17 min
SMILES: Cc1cc(C)c(S(=O)(=O)NC[C@H]2O[C@@H](C)[C@@H](O)[C@@H](O)[C@@H]2O)c(C)c1

SMILES: CCc1ccc(S(=O)(=O)NC[C@H]2O[C@@H](C)[C@@H](O)[C@@H](O)[C@@H]2O)s1
IC50 [6]: 380 nM
IC50 [7]: 4020 nM

SMILES: C[C@@H]1O[C@H](CNS(=O)(=O)c2ccc(C#CCCc3ccccc3)s2)[C@@H](O)[C@H](O)[C@@H]1O
IC50 [6]: 400 nM
IC50 [7]: 3130 nM

fraction unbound at 2 h [5]: 0.3 to 0.4
SMILES: CO[C@H]1O[C@H](CNS(=O)(=O)c2c(C)cc(C)cc2C)[C@@H](O)[C@H](O)[C@@H]1O

SMILES: C[C@@H]1O[C@H](CNS(=O)(=O)c2ccn(C)n2)[C@@H](O)[C@H](O)[C@@H]1O
IC50 [6]: 730 nM
IC50 [7]: 7010 nM

solubility [11]: Insoluble
SMILES: C[C@@H]1O[C@H](CNC(=O)c2ccc(-c3ccccc3)s2)[C@@H](O)[C@H](O)[C@@H]1O

SMILES: C[C@@H]1O[C@H](CNS(=O)(=O)c2ccsc2)[C@@H](O)[C@H](O)[C@@H]1O
IC50 [6]: 590 nM
IC50 [7]: 1850 nM

SMILES: COc1ccc(C#Cc2ccc(S(=O)(=O)NC[C@H]3O[C@@H](C)[C@@H](O)[C@@H](O)[C@@H]3O)s2)cc1
IC50 [6]: 280 nM
IC50 [7]: 1750 nM

PPB [5]: 81%
half-life [10]: 34 min
SMILES: C[C@@H]1O[C@H](CNS(=O)(=O)c2cccs2)[C@@H](O)[C@H](O)[C@@H]1O

SMILES: C[C@@H]1O[C@H](CNS(=O)(=O)c2ccc(Br)s2)[C@@H](O)[C@H](O)[C@@H]1O
IC50 [6]: 570 nM
IC50 [7]: 3310 nM

Intrinsic clearance (CLint) [1]: < 10 µL/min/mg
Intrinsic clearance (CLint) [2]: < 10 µL/min/mg
Stability [4]: Stable
SMILES: C[C@@H]1O[C@H](CNS(=O)(=O)c2cc(Cl)c(Cl)s2)[C@@H](O)[C@H](O)[C@@H]1O
Activity [3]: Non-Toxic

SMILES: C[C@@H]1O[C@H](CNC(=O)c2cc3ccccc3o2)[C@@H](O)[C@H](O)[C@@H]1O
IC50 [6]: 2410 nM
IC50 [7]: 10200 nM

SMILES: C[C@@H]1O[C@H](CNS(=O)(=O)c2ccc(C#Cc3ccccc3)s2)[C@@H](O)[C@H](O)[C@@H]1O
Activity [8]: inactive
Intrinsic clearance (CLint) [1]: < 10 µL/min/mg
Intrinsic clearance (CLint) [2]: < 10 µL/min/mg
Stability [4]: Stable
fraction unbound at 2 h [5]: 0.3 to 0.4
inhibition at 100 µM [9]: > 90%
Activity [12]: 64%
